The source made the active and inactive calls. The calls are words filed in the database; no cut-off is given here.
Key:
[1] = Binding affinity to fluorescent labelled LBS2 DNA (unknown origin) by fluorescence polarization assay
Method in brief: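 Fixed concentration of His-tagged oligomerization-deficient LANA DBD mutant (aa1008-1146, 200 nM final) was pre-incubated 60 min with compound. Fluorescein-labelled LBS2 (10 nM final) was then added and incubated 90 min. Buffer was 10 mM HEPES, 150 mM NaCl, 0.005% Tween20, 5% DMSO. Polarization was read at ex 485/em 520 nm. Runs were done with and without LANA to exclude DNA or quenching interference. Duplicates, two independent experiments.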

ORF 73 [2] = target: T1, ORF 73 (Human herpesvirus 8, UniProt O40947); assay: (§1) Inhibition of fluorescent labelled LBS2 DNA binding to human herpesvirus 8 C-terminal His-tagged LANA oligomerization deficient mutant DBD (1008 to 1146 residues) expressed in Escherichia coli BL21 (DE3) preincubated for 60 mins followed by fluorescent labelled LBS2 addition and measured after 90 mins by fluorescence polarization assay; set-up: species or system Human gammaherpesvirus 8
Method in brief: (§2)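 FP competition assay. His-tagged LANA DBD mutant (200 nM final) pre-incubated with serially varied compound for 60 min. Fluorescein-labelled LBS1, LBS2 or LBS3 (10 nM final) then added and incubated 90 min. Buffer was 10 mM HEPES, 150 mM NaCl, 0.005% Tween20 with 5% DMSO. Read at excitation 485 nm, emission 520 nm. Duplicates in two independent experiments. Runs without LANA checked for interference. IC50 derived from dose-response.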

[3] = test system: ORF 73 (Human herpesvirus 8), O40947 [UNDEFINED MUTATION]; assay: as §1, with “(DE3) at 1 mM” for “(DE3)”, “assay relative to control” for “assay”; details: Human gammaherpesvirus 8
Method in brief: (§3)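 Single-concentration FP competition assay (1 mM or 500 µM compound). LANA DBD mutant (200 nM final) pre-incubated with compound for 60 min, then fluorescein-labelled LBS2 (10 nM final) added and incubated 90 min. Buffer was HEPES/NaCl/Tween20 with 5% DMSO. Read at excitation 485 nm, emission 520 nm. Percent inhibition from duplicates in two independent experiments.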

ORF 73 [4] = target: T1, ORF 73; assay: as §1, with “fluorescent labelled LBS3 DNA binding” for “fluorescent labelled LBS2 DNA binding”; set-up: species or system Human gammaherpesvirus 8; method in brief: as §2
[5] = test system: ORF 73 (Human herpesvirus 8), O40947 [UNDEFINED MUTATION]; assay: (§4) Inhibition of 5'-Dy682-labelled LBS1 DNA binding to human herpesvirus 8 C-terminal His-tagged LANA oligomerization deficient mutant DBD (1008 to 1146 residues) expressed in Escherichia coli BL21 (DE3) at 500 uM preincubated for 1 hr followed by 5'-Dy682-labelled LBS1 DNA addition and measured after 30 mins by electrophoretic mobility shift assay; details: Human gammaherpesvirus 8
Method in brief: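 Native-gel EMSA. LANA DBD mutant (200 nM final) pre-incubated with compound for 1 h at RT in the dark, then Dy-682-labelled LBS1 probe (20 nM) added. Complex and free-probe band intensities normalised to 0–100% inhibition. Run in duplicate; purified GST served as control.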

ORF 73 [6] = target: T1, ORF 73; assay: as §1, with “fluorescent labelled LBS1 DNA binding” for “fluorescent labelled LBS2 DNA binding”; set-up: species or system Human gammaherpesvirus 8; method in brief: as §2
[7] = test system: ORF 73 (Human herpesvirus 8), O40947 [UNDEFINED MUTATION]; assay: as §4, with “of 5'-Dy682-labelled LBS1/LBS2 DNA binding” for “of 5'-Dy682-labelled LBS1 DNA binding”; details: Human gammaherpesvirus 8
Method in brief: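 Native-gel EMSA with a longer Dy-682-labelled probe carrying both LBS1 and LBS2 (20 nM). LANA DBD mutant (200 nM) pre-incubated with compound (500 µM) for 1 h at RT in the dark. Buffer was Tris-HCl pH 7.5 with KCl, MgCl2, DTT, EDTA, glycerol, Tween20, BSA and poly(dI-dC). Band intensities normalised to percent inhibition. Run in duplicate; GST served as control.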

[8] = test system: ORF 73 (Human herpesvirus 8), O40947 [UNDEFINED MUTATION]; assay: as §1, with “(DE3) at 500 uM” for “(DE3)”, “assay relative to control” for “assay”; details: Human gammaherpesvirus 8; method in brief: as §3

| Compound | Activity [1] | IC50 (ORF 73 [2]; read-out: IC50) | inhibition [3] | other results |
| --- | --- | --- | --- | --- |
| O=C(O)c1ccc(-n2cc(-c3ccc(NCC4CCCCC4)cc3)nn2)cc1 | inactive | – | – | IC50 (ORF 73 [2]): Not Active |
| COCc1cn(-c2ccc(C(=O)O)cc2)nn1 | inactive | 210 µM | – | – |
| O=[N+]([O-])c1ccc(-n2ccnc2)cc1 | inactive | – | 22% | – |
| COC(=O)c1ccc(-n2cc(CO)nn2)cc1 | inactive | 84 µM | – | – |
| O=C(O)c1ccc(-n2cc(CO)nn2)cc1 | inactive | 79 µM | – | – |
| O=C(O)c1ccc(-n2ccnn2)cc1 | inactive | – | 35% | – |
| O=C(O)c1ccc(-n2cc(-c3ccccc3NCC3CCCCC3)nn2)cc1 | inactive | – | – | IC50 (ORF 73 [2]): Not Active |
| Nc1ccccc1-n1cnc2ccccc21 | inactive | – | 32% | – |
| O=C(O)c1ccc(-n2cc(-c3ccccc3)nn2)cc1 | inactive | 232 µM | – | – |
| O=C(O)c1ccc(-n2cc(C3(O)CCCC3)nn2)cc1 | inactive | 159 µM | – | IC50 (ORF 73 [4]): 39 µM; inhibition [5]: inactive; IC50 (ORF 73 [6]): 104 µM; inhibition [7]: inactive |
| COc1ccc(-c2cn(-c3ccc(C(=O)O)cc3)nn2)cc1 | inactive | – | – | inhibition [8]: 20% |
| Nc1ccccc1-n1cc(-c2ccc(C(=O)O)cc2)nn1 | inactive | 18 µM | – | IC50 (ORF 73 [4]): 26 µM; inhibition [5]: Active; IC50 (ORF 73 [6]): 25 µM; inhibition [7]: Active |
| Nc1ccc(-c2cn(-c3ccc(C(=O)O)cc3)nn2)cc1 | inactive | 14 µM | – | IC50 (ORF 73 [4]): 12 µM; inhibition [5]: Active; IC50 (ORF 73 [6]): 19 µM; inhibition [7]: Active |
| O=C(O)c1ccccc1-n1ccnn1 | inactive | – | 12% | – |
| Nc1ccc(-n2ccnc2)cc1 | inactive | – | inactive | – |
| O=C(O)c1ccc(-n2cc(-c3cccc(NCC4CCCCC4)c3)nn2)cc1 | inactive | – | – | IC50 (ORF 73 [2]): Not Active |
| NCc1cn(-c2ccc(C(=O)O)cc2)nn1 | inactive | 30 µM | – | – |
| O=C(O)c1ccc(-n2cc(-c3cccc(NCCc4ccccc4)c3)nn2)cc1 | inactive | – | – | IC50 (ORF 73 [2]): Not Active |
| O=C(O)c1ccc(-n2cc(C3CC3)nn2)cc1 | inactive | 694 µM | – | – |
| Nc1cccc(-n2ccnc2)c1 | inactive | – | inactive | – |
| Nc1cccc(-c2cn(-c3ccccc3)nn2)c1 | inactive | – | – | IC50 (ORF 73 [2]): Not Active |
| Nc1ccccc1-n1cnc(Br)c1 | inactive | – | 13% | – |

— ChEMBL document CHEMBL4385596, “Fragment-Based Discovery of a Qualified Hit Targeting the Latency-Associated Nuclear Antigen of the Oncogenic Kaposi's Sarcoma-Associated Herpesvirus/Human Herpesvirus 8” (J Med Chem, 2019)
